Assay results published in paper PMC3361693 (Chemistry & biology, 2012).
Converted amounts (≈) assume the structure as drawn. Where two headings read alike, the source gives them in different places.

Columns and labels:
[1] = system: NO production by LPS-stimulated RAW264.7 murine macrophages; assay: Inhibition of NO production by LPS-stimulated murine macrophages; assay type: cell-based; settings: Mus musculus
E. coli JB525 [2] = assay: QS inhibition: GFP production in E. coli JB525; assay type: cell-based, Escherichia coli
V. harveyi BB120 [3] = assay: microbe, parasite or virus in culture; assay type: cell-based, Vibrio harveyi
[4] = Cytotoxicity / cell survival in Raw264.7 cells; settings: mouse
V. harveyi BB120 [5] = assay: Growth inhibitory; assay type: cell-based, Vibrio harveyi
E. coli JB525 [6] = assay: Growth inhibitory; assay type: cell-based, Escherichia coli
Raw264.7 cells = assay: Cytotoxicity / cell survival in Raw264.7 cells; settings: for IC50: read-out: Cytotoxicity in Raw264.7 cells (IC50), Raw264.7 cells
IL-1β = assay: qRT-PCR transcript level in LPS-stimulated RAW 264.7 cells: IL-1β; assay type: cell-based, murine; settings: after 6 h of treatment
Procedure, shortened: (§1)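 Murine RAW264.7 macrophages were LPS-stimulated and treated with the test compound for 6 h, alongside untreated LPS-stimulated cells. RNA was isolated and reverse-transcribed to cDNA. Transcripts of TNF-α, IL-1β, IL-6 and iNOS were quantified by qRT-PCR and expressed as fold change versus untreated cells. Three replicates were run, reported as mean ± standard deviation, with Student's t-test (p < 0.05).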

TNF-α = assay: qRT-PCR transcript level in LPS-stimulated RAW 264.7 cells: TNF-α; assay type: cell-based, murine; settings: after 6 h of treatment
Procedure, shortened: as §1

IL-6 = assay: qRT-PCR transcript level in LPS-stimulated RAW 264.7 cells: IL-6; assay type: cell-based, murine; settings: after 6 h of treatment
Procedure, shortened: as §1

iNOS = assay: qRT-PCR transcript level in LPS-stimulated RAW 264.7 cells: iNOS; assay type: cell-based, murine; settings: after 6 h of treatment
Procedure, shortened: as §1

[7] = RAW264.7, read-out: NO inhibition (IC50 ± SD)
[8] = Escherichia coli, read-out: QS inhibition (IC50) E. coli
[9] = Vibrio harveyi, read-out: QS inhibition (IC50) V. harveyi
[10] = read-out: QS inhibition (IC50) E. coli, inhibition of GFP production, E. coli JB525, OHHL autoinducer
[11] = read-out: QS inhibition (IC50) V. harveyi, inhibition of bioluminescence, V. harveyi BB120
[12] = Escherichia coli, read-out: QS inhibition (IC50) E. coli, dash with footnote d
[13] = Vibrio harveyi, read-out: QS inhibition (IC50) V. harveyi, dash with footnote d
[14] = RAW264.7, read-out: NO inhibition (IC50), dash with footnote b

| Compound | IC50 [1, 7] | IC50 (V. harveyi BB120 [3]; [9]) | IC50 ([4]; RAW264.7 macrophage cells) | IC50 (E. coli JB525 [2]; [10]) | growth inhibitory effects: none observed up to concentration (V. harveyi BB120 [5]) | IC50 (V. harveyi BB120 [3]; [11]) | IC50 (Raw264.7 cells) | IC50 (E. coli JB525 [2]; [12]) | IC50 (V. harveyi BB120 [3]; [13]) | IC50 [4] | further results |
| --- | --- | --- | --- | --- | --- | --- | --- | --- | --- | --- | --- |
| O=C(O)/C=C/CCl [Compound 7, 4-chlorocrotonic acid] | 28 ± 4.3 µM | 72.5 µM | 80 µM | – | – | – | – | – | – | – | IC50 (E. coli JB525 [2]; [8]): 152 µM |
| CCOC(=O)C[C@H](O)COC(=O)/C=C/CCl [Compound 2, Honaucin B] | – | – | – | 908 µM | > 458 µM | 17.6 µM | 16 µM | – | – | – | growth inhibitory effects: none observed up to concentration (E. coli JB525 [6]): > 458 µM |
| O=C1C[C@H](O)CO1 [Compound 4, (S)-3-hydroxy-γ-butyrolactone] | – | – | – | – | – | – | – | > 125 µg/mL | > 125 µg/mL | > 98 µM | – |
| O=C(O)/C=C/CBr [Compound 14, 4-bromocrotonic acid] | 3.5 ± 0.5 µM | 10.5 µM | 35 µM | – | – | – | – | – | – | – | MIC (antibiotic effect) (E. coli JB525 [6]): 188 µM (≈ 31 µg/mL) |
| C/C=C/C(=O)O [Compound 9, crotonic acid] | > 116 µM | – | > 116 µM | – | – | – | – | > 125 µg/mL | > 125 µg/mL | – | IC50 [1, 14]: > 30 µg/mL |
| O=C(/C=C/CCl)O[C@H]1COC(=O)C1 [Compound 17, epi-honaucin A] | – | – | – | 260 µM | – | 22.1 µM | > 49 µM | – | – | – | – |
| COC(=O)C[C@H](O)COC(=O)/C=C/CCl [Compound 3, Honaucin C] | – | – | – | 576 µM | > 483 µM | 14.6 µM | 30 µM | – | – | – | growth inhibitory effects: none observed up to concentration (E. coli JB525 [6]): > 483 µM |
| O=C(/C=C/CCl)O[C@@H]1COC(=O)C1 [Compound 1, Honaucin A] | – | – | – | 38.5 µM | > 610 µM | 5.6 µM | > 49 µM | – | – | – | reduction in transcripts of IL-1β (IL-1β): −154.6 fold; reduction in transcripts of TNF-α (TNF-α): −9.3 fold; reduction in transcripts of IL-6 (IL-6): −19.0 fold; reduction in transcripts of iNOS (iNOS): −11.8 fold; growth inhibitory effects: none observed up to concentration (E. coli JB525 [6]): > 610 µM; therapeutic window between NO inhibitory effect and cytotoxicity (Raw264.7 cells; RAW264.7 cells, cytotoxicity IC50 vs NO inhibition IC50): greater than ten-fold |
| O=C(O)/C=C/CF [Compound 13, 4-fluorocrotonic acid] | 11.6 ± 4.3 µM | 167 µM | – | – | – | – | – | – | – | > 288 µM | IC50 (E. coli JB525 [2]; [8]): > 304 µM |
| O=C1C[C@@H](O)CO1 [Compound 5, (R)-3-hydroxy-γ-butyrolactone] | – | – | – | – | – | – | – | > 125 µg/mL | > 125 µg/mL | > 98 µM | – |
| O=C1OCCC1O (racemic) [Compound 6, (R/S)-2-hydroxy-γ-butyrolactone] | – | – | – | – | – | – | – | > 125 µg/mL | > 125 µg/mL | > 98 µM | IC50 [1, 14]: > 30 µg/mL |
| O=C(O)/C=C/CI [Compound 15, 4-iodocrotonic acid] | 1.2 ± 0.2 µM | 1.2 µM | 10 µM | – | > 32 µM | – | – | – | – | – | MIC (antibiotic effect) (E. coli JB525 [6]): 18 µM (≈ 3.82 µg/mL) |
